Experiments:
Plasmodium falciparum [1] = assay: Antiplasmodial activity against chloroquine-resistant Plasmodium falciparum W2/Indochina by [3H]hypoxanthine uptake; assay type: functional, organism-based
How it was run: (§1)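 Asexual erythrocytic stages kept in continuous culture (Trager and Jensen method). Each sample run as eight 4-fold dilutions, final 20 to 0.0012 µg/mL, in duplicate. IC50 and IC90 derived; number of independent experiments per value given separately.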

Plasmodium falciparum [2] = assay: Antiplasmodial activity against chloroquine-resistant Plasmodium falciparum FCB1-R/Colombia by [3H]hypoxanthine uptake; assay type: functional, organism-based; how it was run: as §1
Plasmodium falciparum [3] = assay: Antiplasmodial activity against chloroquine-sensitive Plasmodium falciparum FCA 20/ Ghana by [3H]hypoxanthine uptake; assay type: functional, organism-based; how it was run: as §1
HCT-116 = assay: Cytotoxicity against human HCT116 cells after 72 hrs by WST1 assay; assay type: cell-based; settings: HCT-116, 72 h
How it was run: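 HCT-116 colon cancer cells were seeded at 5000 per well in medium containing the test drugs, with matched DMSO controls. After 72 h, WST-1 was added for 30 min at 37 °C. Absorbance was read against a cell-free medium plus WST-1 blank and expressed as percent of control. Two independent experiments were run, each in triplicate, and means ± SEM were calculated.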

[4] = Selectivity index, ratio of IC50 for human HCT116 cells to IC50 for chloroquine-sensitive Plasmodium falciparum FCA 20/ Ghana; assay type: toxicity, cell-based, HCT-116; settings: HCT116 cells versus Plasmodium falciparum FCA 20/Ghana, read-out: Ratio IC50
How it was run: (§2)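 Selectivity index = IC50 in HCT-116 cells / IC50 in P. falciparum. Cell IC50: 5000 HCT-116 cells per well with drug, DMSO controls, 72 h incubation, then WST-1 for 30 min at 37 °C. Absorbance read against a cell-free blank and expressed as percent of control. Two independent experiments, each in triplicate, means ± SEM.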

[5] = Selectivity index, ratio of IC50 for human HCT116 cells to IC50 for chloroquine-resistant Plasmodium falciparum W2/Indochina; assay type: toxicity, cell-based, HCT-116; settings: HCT116 cells versus Plasmodium falciparum W2/Indochina, read-out: Ratio IC50; how it was run: as §2
[6] = Plasmodium falciparum, W2/Indochina
[7] = Plasmodium falciparum, FCB1-R/Colombia
[8] = Plasmodium falciparum, FCA 20/ Ghana

Row | SMILES | IC50 (Plasmodium falciparum [1]; [6]) [µM] | IC90 (Plasmodium falciparum [1]; [6]) [µM] | IC50 (Plasmodium falciparum [2]; [7]) [µM] | IC90 (Plasmodium falciparum [2]; [7]) [µM] | IC50 (Plasmodium falciparum [3]; [8]) [µM] | IC90 (Plasmodium falciparum [3]; [8]) [µM] | IC50 (Plasmodium falciparum [1]) [µM] | IC90 (Plasmodium falciparum [1]) [µM] | IC50 (Plasmodium falciparum [2]) [µM] | IC90 (Plasmodium falciparum [2]) [µM] | IC50 (Plasmodium falciparum [3]) [µM] | IC90 (Plasmodium falciparum [3]) [µM] | IC50 (HCT-116) [µM] | selectivity ratio [4] | selectivity ratio [5]
1 | C/C=C1/CN2CC[C@@]34c5ccccc5N5C([C@H]6[C@@H]7N(C(C)=O)c8ccccc8[C@@]78CCN7C/C(=C/C)[C@@H]6C[C@H]78)OC=C([C@H]1C[C@H]23)[C@H]54 (stereo not given in full) | 3.31 | 18.5 | 2.12 | 7.13 | 4.58 | 18.7 |  |  |  |  |  |  |  |  | 
2 | C[C@@H]1OC[C@H]2[C@@H]3C[C@H]4N(CC[C@]45c4ccccc4N[C@H]25)/C(=C/C2=CN4CC[C@]56c7ccccc7N[C@H]5[C@H](CO)[C@H]2C[C@H]46)[C@@H]31 | > 20 |  | 5.27 | 12.7 | 9.77 | 17.7 |  |  |  |  |  |  |  |  | 
3 | c1ccc2c(c1)C[C@H]1C3Nc4ccccc4C3CCN1C2 (stereo not given in full) | 18.3 | 89.5 | 12.9 | 47.4 | 11.3 | 42.2 |  |  |  |  |  |  |  |  | 
4 | C/C=C1\CN2CC[C@]34c5ccccc5N5[C@@H]6O[C@H]([C@H]([C@H]53)[C@H]1C[C@H]24)N1c2ccccc2[C@]23CCN4C/C(=C/C)[C@H](C[C@H]42)[C@H]6[C@H]13 (stereo in doubt; 53) [MATOPENSINE] |  |  |  |  |  |  | 8.66 | 86.7 | 4.67 | 24.8 | 13.2 | 73.3 |  |  | 
5 | CC1C2=CN3CCc4c([nH]c5ccc(O)cc45)C3CC2CC2NCCC3c4ccccc4N1C23 (stereo in doubt; 64) [JANUSSINE A] |  | 27.6 | 15.9 | 28.3 | 9.55 | 30.9 | 12.7 |  |  |  |  |  |  |  | 
6 | CC1C2=CN3CCc4c([nH]c5ccc(O)cc45)C3CC2CC2NCCC3c4ccccc4N1C23 (stereo in doubt; 65) [JANUSSINE A] |  |  |  |  |  |  | 4.75 | 27.8 | 17 | 33.1 | 12.6 | 34.9 |  |  | 
7 | C=CC1CN2CC[C@@]34c5cc(C(C)C6=CN7CC[C@]89c%10ccccc%10N[C@H]8[C@@H](CO)[C@H]6C[C@H]79)ccc5N[C@@H]3[C@@H](CO)[C@@H]1C[C@@H]24 (stereo in doubt; 67) [PANGANENSINE X] |  | 78.7 |  |  | 10.4 |  | 17.4 |  | 13.5 | 43.7 |  | 68.2 |  |  | 
8 | C=CC1CN2CC[C@@]34c5cc(C(C)C6=CN7CC[C@]89c%10ccccc%10N[C@H]8[C@@H](CO)[C@H]6C[C@H]79)ccc5N[C@@H]3[C@@H](CO)[C@@H]1C[C@@H]24 (stereo in doubt; 68) [PANGANENSINE X] | 17 |  | 12.9 | 26.1 |  | 34.8 |  | 85.8 |  |  | 14.9 |  |  |  | 
9 | CN1CCC2c3ccccc3N3C2[C@@H]1C[C@@H](C1=CCOC1=O)C[C@@H]3O (stereo not given in full) [AKAGERINE LACTONE] | 25.9 | 53.3 | 27.5 | 55.2 | 17 | 60.7 |  |  |  |  |  |  |  |  | 
10 | C[C@@H]1CC[C@H]2[C@@H](C)C(=O)O[C@@H]3O[C@@]4(C)CC[C@@H]1[C@]32OO4 [ARTEMISININ] | 0.002 | 0.017 | 0.005 | 0.013 |  |  |  |  |  |  |  |  |  |  | 
11 | CCN(CC)CCCC(C)Nc1ccnc2cc(Cl)ccc12 (stereo not given) [CHLOROQUINE] |  | 1.75 |  | 0.084 |  | 0.071 |  |  |  |  |  |  | 33.7 |  | 
12 | C/C=C1\CN2CCC3c4ccccc4NC3[C@@H]2C[C@@H]1CC1=NCCc2c1[nH]c1ccccc21 (stereo not given in full) [DIHYDROUSAMBARENSINE] | 0.032 | 4.68 |  |  | 0.857 | 2.49 |  |  |  |  |  |  | 12 | 14 | 375
13 | C=C1c2[nH]c3ccccc3c2CCN2C[C@@H](CC)CC[C@H]12 [EPINGOUNIENSINE] | 15.8 | 52.8 | 16.3 | 49.7 | 7.8 | 26.9 |  |  |  |  |  |  |  |  | 
14 | C/C=C1/CN2[C@@H](C3=C[C@@H]4[C@@H]5N(C3=O)c3ccccc3[C@@]53CCN5C/C(=C/C)[C@@H]4C[C@H]53)C[C@@]34c5ccccc5N5C(=O)CC=C([C@H]1C[C@H]23)[C@H]54 [ISOSUNGUCINE] | 0.265 | 1.72 |  |  | 1.32 | 7.06 |  |  |  |  |  |  |  |  | 
15 | C/C=C1/CN2CCc3c([nH]c4ccccc34)[C@@H]2C[C@@H]1C1=CN2c3ccccc3[C@]34CCN5C/C(=C/C)[C@H](C[C@H]53)[C@@H]([C@@H]1O)[C@H]24 [LONGICAUDATINE F] | 9.58 | 28.1 | 11.7 | 33.4 | 7.7 | 26.7 |  |  |  |  |  |  |  |  | 
16 | C=C1c2[nH]c3ccccc3c2CCN2C[C@H](CC)CC[C@H]12 [NGOUNIENSINE] | 20.2 | 70.1 | 17.8 | 62.8 | 26.8 | 71 |  |  |  |  |  |  |  |  | 
17 | C=C[C@H]1CN2CC[C@H]1C[C@H]2[C@H](O)c1ccnc2ccc(OC)cc12 [QUININE] | 0.413 | 1.72 | 0.2 | 2.74 | 0.269 | 1.91 |  |  |  |  |  |  |  |  | 
18 | C/C=C1/CN2CCc3c([nH]c4ccccc34)[C@@H]2C[C@@H]1C1CCC([C@H]2C[C@H]3c4[nH]c5ccccc5c4CCN3C/C2=C/C)C1 (stereo not given in full) [STRYCHNOFURANINE] | 2.8 | 16 | 10.8 | 33.5 | 4.11 | 15 |  |  |  |  |  |  |  |  | 
19 | C/C=C1/CN2CC[C@]34c5ccccc5N5C(=O)C([C@H]6C[C@]78c9ccccc9N9C(=O)C=C[C@@H]([C@H]97)[C@H]7C[C@@H]8N6C/C7=C/C)=C[C@H]([C@H]53)[C@H]1C[C@H]24 [SUNGUCINE] | 10.1 | 33.2 |  |  | 7.82 | 26.3 |  |  |  |  |  |  | 6.2 | 0.79 | 0.611
20 | C/C=C1/CN2CCc3c([nH]c4ccccc34)[C@@H]2C[C@@H]1C1=CN2c3ccccc3[C@]34CCN5C/C(=C/CO)[C@H](C[C@H]53)[C@@H]([C@@H]1O)[C@H]24 [TETRADEHYDROLONGICAUDATINE Y] | 0.958 | 12.1 |  |  | 1.24 | 7.97 |  |  |  |  |  |  |  |  | 
21 | C/C=C1/CN2CCc3c([nH]c4ccccc34)[C@@H]2C[C@@H]1Cc1nccc2c1[nH]c1ccccc12 [USAMBARENSINE] | 0.594 | 4.83 |  |  |  | 4.41 |  |  |  |  |  |  |  |  | 
22 | C=C[C@H]1CN2CCc3c([nH]c4ccccc34)[C@@H]2C[C@@H]1C[C@H]1c2[nH]c3ccccc3c2CCN1C [USAMBARINE] | 2.36 | 7.29 |  |  | 2.5 | 9.21 |  |  |  |  |  |  |  |  | 
